What all share (type): biochemical
One experiment has as its target T1, HCMV DNA pol (Human cytomegalovirus, UniProt P08546).
T1 sequence (P08546 1-1242): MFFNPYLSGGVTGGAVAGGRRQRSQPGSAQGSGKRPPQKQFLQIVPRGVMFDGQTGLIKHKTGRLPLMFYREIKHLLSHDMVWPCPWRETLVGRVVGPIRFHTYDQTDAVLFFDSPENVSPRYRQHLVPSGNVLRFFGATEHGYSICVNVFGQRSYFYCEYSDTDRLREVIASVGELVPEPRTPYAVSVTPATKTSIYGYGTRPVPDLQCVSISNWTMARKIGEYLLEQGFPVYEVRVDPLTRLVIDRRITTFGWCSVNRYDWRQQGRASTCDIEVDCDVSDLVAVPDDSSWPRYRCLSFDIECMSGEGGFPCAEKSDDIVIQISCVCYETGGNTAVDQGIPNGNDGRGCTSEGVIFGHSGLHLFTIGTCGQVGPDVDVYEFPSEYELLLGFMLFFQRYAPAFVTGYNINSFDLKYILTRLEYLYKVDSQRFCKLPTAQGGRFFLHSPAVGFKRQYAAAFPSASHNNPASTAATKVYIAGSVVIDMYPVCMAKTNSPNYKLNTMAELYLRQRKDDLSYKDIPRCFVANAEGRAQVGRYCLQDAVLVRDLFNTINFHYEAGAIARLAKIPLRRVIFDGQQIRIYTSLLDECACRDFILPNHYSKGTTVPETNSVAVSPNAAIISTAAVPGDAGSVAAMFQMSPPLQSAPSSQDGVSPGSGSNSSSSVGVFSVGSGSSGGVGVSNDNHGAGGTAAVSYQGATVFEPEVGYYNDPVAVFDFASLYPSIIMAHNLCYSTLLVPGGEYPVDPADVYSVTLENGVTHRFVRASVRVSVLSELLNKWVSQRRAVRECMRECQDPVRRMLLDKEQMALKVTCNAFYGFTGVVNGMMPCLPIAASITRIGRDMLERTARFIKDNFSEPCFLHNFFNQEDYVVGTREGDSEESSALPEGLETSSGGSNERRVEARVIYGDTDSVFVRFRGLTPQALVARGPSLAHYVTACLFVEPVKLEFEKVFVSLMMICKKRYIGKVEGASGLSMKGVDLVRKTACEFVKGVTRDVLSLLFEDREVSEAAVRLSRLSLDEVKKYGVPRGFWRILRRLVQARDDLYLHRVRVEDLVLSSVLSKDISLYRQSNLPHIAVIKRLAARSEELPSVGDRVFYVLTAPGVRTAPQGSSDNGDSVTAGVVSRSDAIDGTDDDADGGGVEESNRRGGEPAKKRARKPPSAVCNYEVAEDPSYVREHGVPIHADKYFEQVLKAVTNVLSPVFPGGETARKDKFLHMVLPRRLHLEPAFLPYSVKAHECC
Briefly: DNA polymerase inhibition, HCMV DNA pol. As to conditions: calf thymus DNA. The essentials: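 Recombinant or source enzyme not specified. HCMV DNA polymerase reaction uses activated calf thymus DNA as template/primer, 100 uM of each of three unlabeled dNTPs, and 0.5 uM rate-limiting tritium-labeled dNTP ([3H]dGTP or [3H]dTTP, as competitive substrate). The diphosphate form of the test compound is added in serial dilutions, up to 100 uM.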

Another experiment has as its target T2, DNA pol α (Homo sapiens, UniProt P09884).
T2 sequence (P09884 1-1462): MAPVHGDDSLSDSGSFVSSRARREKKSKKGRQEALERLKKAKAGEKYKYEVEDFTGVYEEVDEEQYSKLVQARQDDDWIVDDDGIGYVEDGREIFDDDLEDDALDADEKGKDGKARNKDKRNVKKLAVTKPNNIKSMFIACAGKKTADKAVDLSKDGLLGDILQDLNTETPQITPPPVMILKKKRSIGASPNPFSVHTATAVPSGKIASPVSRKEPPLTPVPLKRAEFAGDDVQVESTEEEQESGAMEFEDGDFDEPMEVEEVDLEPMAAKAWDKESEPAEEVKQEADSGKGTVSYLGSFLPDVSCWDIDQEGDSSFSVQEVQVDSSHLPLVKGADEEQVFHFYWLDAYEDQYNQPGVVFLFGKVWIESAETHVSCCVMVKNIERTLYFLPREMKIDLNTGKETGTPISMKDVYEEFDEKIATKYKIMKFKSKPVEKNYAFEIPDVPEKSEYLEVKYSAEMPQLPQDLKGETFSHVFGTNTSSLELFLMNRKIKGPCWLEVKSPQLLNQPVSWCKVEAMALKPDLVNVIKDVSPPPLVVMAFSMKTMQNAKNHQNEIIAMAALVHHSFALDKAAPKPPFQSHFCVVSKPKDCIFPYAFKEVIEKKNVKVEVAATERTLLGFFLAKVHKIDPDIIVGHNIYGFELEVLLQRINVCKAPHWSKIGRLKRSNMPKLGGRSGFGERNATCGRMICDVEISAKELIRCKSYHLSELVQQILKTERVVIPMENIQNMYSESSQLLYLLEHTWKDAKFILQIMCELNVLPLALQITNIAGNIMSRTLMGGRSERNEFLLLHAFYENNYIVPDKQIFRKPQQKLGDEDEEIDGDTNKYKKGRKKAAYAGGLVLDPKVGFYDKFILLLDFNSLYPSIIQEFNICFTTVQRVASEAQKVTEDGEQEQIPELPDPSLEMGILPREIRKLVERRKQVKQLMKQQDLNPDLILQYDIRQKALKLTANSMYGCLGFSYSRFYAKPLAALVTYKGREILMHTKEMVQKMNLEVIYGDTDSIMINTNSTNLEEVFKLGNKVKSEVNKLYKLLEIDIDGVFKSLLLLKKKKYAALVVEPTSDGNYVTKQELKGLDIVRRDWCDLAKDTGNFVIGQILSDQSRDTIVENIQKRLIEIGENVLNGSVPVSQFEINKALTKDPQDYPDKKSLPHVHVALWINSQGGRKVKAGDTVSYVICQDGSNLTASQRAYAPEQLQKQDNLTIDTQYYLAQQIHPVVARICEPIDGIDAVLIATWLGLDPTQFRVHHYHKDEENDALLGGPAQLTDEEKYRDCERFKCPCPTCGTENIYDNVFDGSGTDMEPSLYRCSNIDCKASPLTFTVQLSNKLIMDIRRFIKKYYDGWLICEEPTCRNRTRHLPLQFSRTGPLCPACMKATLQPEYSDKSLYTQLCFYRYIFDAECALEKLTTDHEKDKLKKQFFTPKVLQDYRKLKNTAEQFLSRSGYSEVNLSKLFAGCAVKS
The experiment is described as follows: DNA polymerase inhibition, DNA pol α. As to conditions: read-out: IC50 DNA pol α dGTP; calf thymus DNA, radiolabeled [3H]dGTP.

In the next experiment the target is DNA pol β (Homo sapiens, UniProt P06746). Briefly: DNA polymerase inhibition, DNA pol β. As to conditions: read-out: IC50 DNA pol β dGTP; calf thymus DNA, radiolabeled [3H]dGTP.

The record followed here is PMC6287304 (Antiviral Chemistry & Chemotherapy, 2018).

Where two headings read alike, the source gives them in different places. Where only a bound is given, the exact number is not on record here.

The IC50 is the point on the concentration scale where inhibition reaches its midpoint. Regarding `O=C(O)P(=O)(O)O` [PFA pyrophosphate], the IC50 at HCMV DNA pol (read-out: IC50 HCMV DNA pol dGTP, radiolabeled [3H]dGTP) is 7 ± 0.7 µM; at HCMV DNA pol (read-out: IC50 HCMV DNA pol dTTP, radiolabeled [3H]dTTP) it was 9.4 ± 6 µM; at DNA pol α, 56 ± 12 µM; on DNA pol β it was > 100 µM.
